21 compounds from ChEMBL document CHEMBL1131053, “Design, synthesis, and pharmacological evaluation of conformationally constrained analogues of N,N'-diaryl- and N-aryl-N-aralkylguanidines as potent inhibitors of neuronal Na+ channels” (J Med Chem, 1998) can be followed below.

Experiment [1] can be described thus: In vitro inhibition of Calcium flux into brain synaptosomes. It counts as functional, subcellular, Rattus norvegicus. The method in brief: (§1)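 45Ca2+ influx into brain synaptosomes depolarized by elevated K+, adapted from Nachsen and Blaustein. The rapid uptake component is measured, attributed to presynaptic neuronal (likely P-type) Ca2+ channels. Means of at least three determinations ± SEM unless otherwise indicated.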
In general terms: Calcium assays in cells follow changes in intracellular calcium, usually with a dye or a luminescent sensor.

Experiment [2] has as its target T1, Sodium channel protein type 2 subunit alpha (Rattus norvegicus, UniProt P04775). The experiment in a line: (§2) In vitro inhibition of [14C]- guanidinium influx in Chinese hamster ovary (CHO) cells expressing rat brain sodium channel type IIA (CNaIIA-1). It counts as cell-based.
Experiment [3] deals with Glutamate NMDA receptor. Put plainly: Displacement of [3H]-MK-801 binding to N-methyl-D-aspartate glutamate receptor of rat brain membranes. Type of experiment: cell membranes, Membrane. The method in brief:
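Rat brain membrane suspension; inhibition of [3H]MK-801 binding at the NMDA receptor ion-channel site. IC50 taken from displacement curves, Ki reported. Means of at least three separate determinations ± SEM.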
On the technique in general: Displacement assays read how much labelled ligand stays bound in the presence of the test substance.

Experiment [4] concerns Mus musculus. Put plainly: Percent inhibition of convulsions in audiogenic DBA/2 mice at dose 10 mg/kg. Type of experiment: functional. The method in brief:
(§3)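 Audiogenic DBA/2 mice of either sex, 6.5–12 g, 20–23 days old. Drug or vehicle (0.3 M mannitol, 10 mL/kg) given ip 30 min before a 12 kHz, 120 dB pure tone for 45 s or until respiratory arrest. % inhibition = (MRS control − MRS treatment)/MRS control × 100.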

In experiment [5] the test system is Mus musculus. Put plainly: Percent inhibition of convulsions in audiogenic DBA/2 mice at dose 20 mg/kg. Type of experiment: functional. The gist of the method:
as §3

Experiment [6] in a line: In vitro inhibition of Calcium flux into brain synaptosomes (Values are means of at least three separate determinations). It counts as functional, subcellular, Rattus norvegicus. The method in brief:
as §1

For experiment [7], the target named is T1, Sodium channel protein type 2 subunit alpha. Described as §2. Type of experiment: functional, cell-based.
Experiment [8] relates to Mus musculus. The experiment in a line: Percent inhibition of convulsions in audiogenic DBA/2 mice at dose 2 mg/kg. Type of experiment: functional. The method in brief: as §3
Experiment [9] deals with Mus musculus. The experiment in a line: Percent inhibition of convulsions in audiogenic DBA/2 mice at dose 4 mg/kg. It counts as functional. The gist of the method: as §3

One may read the IC50 as the concentration that inhibits the measured activity by half. By Ki is commonly meant a dissociation constant, usually derived from enzyme kinetics or from competition with a known ligand. A high value points to lower affinity. By inhibition in vivo is commonly meant the percentage by which the read-out fell short of the control. Read a high inhibition in vivo as a response far below the control.

T1 sequence (P04775 whole entry): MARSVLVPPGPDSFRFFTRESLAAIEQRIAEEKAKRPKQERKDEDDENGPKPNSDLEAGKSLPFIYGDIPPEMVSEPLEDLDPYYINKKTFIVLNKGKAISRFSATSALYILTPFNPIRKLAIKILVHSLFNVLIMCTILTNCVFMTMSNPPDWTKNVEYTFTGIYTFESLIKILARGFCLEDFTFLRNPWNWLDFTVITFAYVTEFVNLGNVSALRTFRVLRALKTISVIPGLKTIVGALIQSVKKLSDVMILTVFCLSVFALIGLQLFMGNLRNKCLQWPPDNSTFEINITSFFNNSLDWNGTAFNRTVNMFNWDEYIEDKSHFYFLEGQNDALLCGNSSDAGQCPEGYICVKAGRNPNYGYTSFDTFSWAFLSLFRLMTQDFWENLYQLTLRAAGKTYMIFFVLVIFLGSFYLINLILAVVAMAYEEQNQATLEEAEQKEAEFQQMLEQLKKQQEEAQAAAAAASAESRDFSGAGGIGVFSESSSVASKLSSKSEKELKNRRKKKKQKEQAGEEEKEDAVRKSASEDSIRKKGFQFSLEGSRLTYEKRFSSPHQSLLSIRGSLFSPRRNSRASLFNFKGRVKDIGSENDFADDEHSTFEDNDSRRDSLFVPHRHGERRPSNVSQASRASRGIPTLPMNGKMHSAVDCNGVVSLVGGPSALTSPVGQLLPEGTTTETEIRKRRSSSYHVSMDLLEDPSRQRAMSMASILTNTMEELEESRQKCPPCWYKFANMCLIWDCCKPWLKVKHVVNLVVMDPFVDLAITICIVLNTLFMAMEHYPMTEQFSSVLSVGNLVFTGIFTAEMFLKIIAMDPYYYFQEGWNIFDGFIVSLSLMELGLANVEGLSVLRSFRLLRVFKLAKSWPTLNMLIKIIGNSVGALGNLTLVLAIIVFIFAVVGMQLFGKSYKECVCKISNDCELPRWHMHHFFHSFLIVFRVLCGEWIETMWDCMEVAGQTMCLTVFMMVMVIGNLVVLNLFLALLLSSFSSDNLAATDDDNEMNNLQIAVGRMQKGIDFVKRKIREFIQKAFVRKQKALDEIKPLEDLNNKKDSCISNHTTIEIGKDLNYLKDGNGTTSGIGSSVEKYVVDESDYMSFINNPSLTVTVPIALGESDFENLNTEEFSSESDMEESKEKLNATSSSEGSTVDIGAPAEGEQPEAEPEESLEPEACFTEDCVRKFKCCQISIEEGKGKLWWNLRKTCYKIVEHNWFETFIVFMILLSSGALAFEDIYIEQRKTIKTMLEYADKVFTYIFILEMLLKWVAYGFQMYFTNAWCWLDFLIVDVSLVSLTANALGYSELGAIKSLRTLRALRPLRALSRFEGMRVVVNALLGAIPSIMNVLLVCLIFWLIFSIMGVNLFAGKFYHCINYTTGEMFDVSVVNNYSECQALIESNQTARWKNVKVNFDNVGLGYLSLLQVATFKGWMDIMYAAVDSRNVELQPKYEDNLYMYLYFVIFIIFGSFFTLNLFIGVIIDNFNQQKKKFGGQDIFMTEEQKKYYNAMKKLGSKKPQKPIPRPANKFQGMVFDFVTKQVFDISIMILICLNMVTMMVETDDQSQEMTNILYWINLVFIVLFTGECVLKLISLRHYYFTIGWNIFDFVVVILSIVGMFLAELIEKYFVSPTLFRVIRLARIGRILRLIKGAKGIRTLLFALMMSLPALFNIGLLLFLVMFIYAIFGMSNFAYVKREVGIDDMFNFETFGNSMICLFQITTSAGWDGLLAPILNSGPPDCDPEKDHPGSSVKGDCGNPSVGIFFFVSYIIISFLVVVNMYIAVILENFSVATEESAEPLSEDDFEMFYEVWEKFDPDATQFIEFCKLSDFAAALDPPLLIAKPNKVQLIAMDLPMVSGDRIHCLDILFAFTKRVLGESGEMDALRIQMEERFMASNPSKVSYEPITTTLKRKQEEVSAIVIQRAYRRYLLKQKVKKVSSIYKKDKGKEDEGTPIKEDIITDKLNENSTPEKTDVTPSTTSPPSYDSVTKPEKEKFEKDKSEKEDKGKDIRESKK

As for `CCC(C)c1ccc(N(Cc2ccc(C(C)(C)C)cc2)C(=N)N)cc1` (configuration not stated), the IC50 in experiment [1] is 2.4 µM; in [2] it was 0.62 µM. Also, the affinity in experiment [3], expressed as Ki, was 3.69 µM. The compound also showed an inhibition in vivo at 10 mg/kg in experiment [4] of 44%. The compound further returned an inhibition in vivo at 20 mg/kg in experiment [5] of 81%.
For the compound `c1ccc(NC2=NCCN2c2ccccc2)cc1`, in experiment [2], the concentration for half-maximal inhibition (IC50) is > 25 µM.
In [3], `COc1ccc(/N=C(\N)Nc2ccc3c4c(cccc24)CC3)c2ccccc12` came in with an inhibition constant (Ki) of 2.49 µM. The half-inhibitory concentration (IC50) in experiment [6] turned out to be 2.7 µM; in [7], 1.64 µM. For the same compound, the inhibition in vivo at 20 mg/kg in [5] worked out at 21%.
On to `CCC(C)c1ccc(NC(=N)Nc2ccc(C(C)CC)cc2)cc1` (configuration not stated), for which, in experiment [3], the affinity, expressed as Ki, was 4.33 µM. In experiment [5], this compound yielded an inhibition in vivo at 20 mg/kg of 69%.
`NC1=NCC(c2ccccc2)N1c1ccccc1` (configuration not stated): the half-maximal inhibitory concentration (IC50) in experiment [2] was > 24 µM.
On the same count and under the same terms, under `NC1=Nc2ccccc2CN1c1ccccc1` stands 9.95 µM.
`CCC(C)c1ccc(N2CCN(c3ccc(C(C)CC)cc3)C2=N)cc1` (configuration not stated) came in with an inhibition constant (Ki) in experiment [3] of 13.5 µM. Besides, in experiment [5], the inhibition in vivo at 20 mg/kg came to 58%. Moreover, the IC50 in experiment [7] was found to be 0.06 µM.
As to `N=C(N)N(Cc1ccccc1)c1ccccc1`, the IC50 in experiment [2] came out at 53 µM.
On to `CCC(C)c1ccc(N2CCCN(c3ccc(C(C)CC)cc3)C2=N)cc1` (configuration not stated), for which the inhibition in vivo at 2 mg/kg in experiment [8] is 41%. In addition, in experiment [3], affinity was put at a Ki of 35.1 µM. Moreover, the IC50 in [6] was 0.39 µM; in [7], 0.06 µM. This compound displayed an inhibition in vivo at 10 mg/kg in experiment [4] of 84%. This compound gave an inhibition in vivo at 4 mg/kg in [9] of 75%.
For the compound `CC(C)c1ccc2c(c1)CCC(c1ccc(C(C)(C)C)cc1)N2C(=N)N` (configuration not stated), the inhibitory constant (Ki) in [3] came to 3.84 µM. Besides, the concentration for half-maximal inhibition (IC50) in experiment [6] worked out at 0.9 µM; in [7], 0.46 µM. In addition, in experiment [4], 10 mg/kg produced 22% inhibition in vivo. 20 mg/kg produced 80% inhibition in vivo in experiment [5].
As for `N=C1N(c2ccccc2)CCCN1c1ccccc1`, the 50% inhibitory concentration (IC50) in experiment [2] was > 25 µM.
On to `N/C1=N/c2ccc(cc2)OCCCCCOc2ccc(cc2)N1`, for which the half-maximal inhibitory concentration (IC50) in [2] turned out to be 2.9 µM.
For the compound `CCOc1ccc(NC(=N)Nc2ccc(OCC)cc2)cc1`, it took 3.28 µM to reach half-maximal inhibition in experiment [2] (IC50).
Turning to `CCC(C)c1ccc(N(C)C(=N)N(C)c2ccc(C(C)CC)cc2)cc1` (configuration not stated), in [3], affinity was put at a Ki of 3.34 µM. Further, the values for the IC50 in [6] and in [7] were 2.5 µM and 1 µM, respectively. Moreover, the inhibition in vivo at 20 mg/kg in experiment [5] turned out to be 43%.
In the case of `N=C(N)N1Cc2ccccc2CCc2ccccc21`, in experiment [2], it took 38 µM to reach half-maximal inhibition (IC50).
For `N=C(N)N1c2ccccc2CCC1c1ccccc1` (configuration not stated), in experiment [2], the IC50 amounted to 17.5 µM.
Consider `CCC(C)c1ccc(N2C(N)=NCC2c2ccc(C(C)C)cc2)cc1` (configuration not stated), for which the IC50 is 3.5 µM in experiment [1] and 1.8 µM in experiment [2]. In experiment [3], this compound yielded an inhibition constant Ki of 4.41 µM. Moreover, in experiment [5], the inhibition in vivo at 20 mg/kg stood at 2%.
In experiment [2], `N=C1N(c2ccccc2)CCN1c1ccccc1` displayed a half-inhibitory concentration (IC50) of 14.7 µM.
Consider `N=C(Nc1ccccc1)Nc1ccccc1`, for which the IC50 in experiment [7] was > 14 µM.
In the case of `Nc1nnc(-c2cccc(Cl)c2Cl)c(N)n1` [LAMOTRIGINE], in experiment [4], the inhibition in vivo at 10 mg/kg stood at 71%.
In the case of `CN(c1nc2ccccc2s1)C1CCN(C[C@H](O)COc2ccc(F)c(F)c2)CC1` [LUBELUZOLE], 0.26 µM corresponded to half-maximal inhibition in [2] (IC50). In [5], this compound returned an inhibition in vivo at 20 mg/kg of 66%.
